Assays:
Mus musculus [1] = experiment: Evaluated against Maximal electroshock seizure test in mice after ip administration; format: functional
Procedure, shortened: (§1)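 Given intraperitoneally to mice. […] Seizure protection scored in the maximal electroshock test or against subcutaneous pentylenetetrazole (Metrazol). Neurologic toxicity scored on the rotorod.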

Mus musculus [2] = experiment: Evaluated against neurological toxicity determined from the rotarod test in mice after ip administration; format: functional; procedure, shortened: as §1
Mus musculus [3] = experiment: Tested against subcutaneous pentylenetetrazole (Metrazol) seizure test in mice after ip administration; format: functional; procedure, shortened: as §1
Rattus norvegicus [4] = experiment: Evaluated against Maximal electroshock seizure test in rat after po administration
Rattus norvegicus [5] = experiment: Evaluated against neurological toxicity determined from the rotarod test in rat after po administration
[6] = Protective index (TD50/ED50) value of the compound; format: functional
Procedure, shortened: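 Protective index taken as rotorod TD50 divided by maximal electroshock ED50, both in mg/kg and both from dose–effect data at the time of peak effect.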

SMILES | ED50 (Mus musculus [1]) [mg/kg] | TD50 (Mus musculus [2]) [mg/kg] | ED50 (Mus musculus [3]) [mg/kg] | ED50 (Rattus norvegicus [4]) [mg/kg] | TD50 (Rattus norvegicus [5]) [mg/kg] | PI [6]
CC(=O)NN(C(=O)NCc1ccccc1)c1ccccc1 | > 30 | > 100 | >300 | > 30 | > 30 | 
CC(=O)NN(C(=O)NCc1ccccc1)c1ncccn1 | > 100 | > 100 | >300 | ~30 | > 30 | 
CCC1(c2ccccc2)C(=O)NC(=O)NC1=O [PHENOBARBITAL] | 22 | 69 |  |  |  | 3.1
O=C1NC(=O)C(c2ccccc2)(c2ccccc2)N1 [PHENYTOIN] | 6.5 | 43 |  | 23 |  | 6.6
CC(=O)NN(C(=O)NCc1ccccc1)c1nccs1 | 22 | 120 | >200 | 6.2 | > 250 | 5.4
CC(=O)NN(C(=O)NCc1ccccc1)c1ccccn1 | > 30 | > 100 | >100 | < 30 | > 30 | 
CCCC(CCC)C(=O)O [VALPROIC ACID] | 290 | 480 |  | 400 |  | 1.3
CC(=O)NN(C)C(=O)NCc1ccccc1 | 89 | > 500 | >300 | > 30 | > 30 | > 5.6
CC(=O)NNC(=O)NCc1ccccc1 | > 100 | > 160 | >300 | 95 | > 160 | 

Reference: ChEMBL document CHEMBL1134797, “Synthesis and structural studies of aza analogues of functionalized amino acids: new anticonvulsant agents” (2001)
